Reference: ChEMBL document CHEMBL1140698, “Design, synthesis, and anti-inflammatory properties of orally active 4-(phenylamino)-pyrrolo[2,1-f][1,2,4]triazine p38alpha mitogen-activated protein kinase inhibitors” (J Med Chem, 2008)

Legend:
[1] = AUC (0 to 4 hrs) in rat at 10 mg/kg, po; assay type: ADME, organism-based; set-up: time < 4 hr, dose 10 mg/kg, route oral; settings: plasma
How it was run: (§1)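 Rats given a single oral 10 mg/kg dose in 9/0.5/0.5 water/EtOH/Tween 80. Plasma drug level measured at 0.5 h and AUC0-4h calculated, each as the average of 2 rats.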

[2] = Drug level in rat plasma at 10 mg/kg, po after 0.5 hrs; assay type: ADME, organism-based; set-up: dose 10 mg/kg, route oral; how it was run: as §1
[3] = Clearance in mouse at 5 mg/kg, iv or 10 mg/kg, po; assay type: ADME, organism-based; settings: in vivo
How it was run: (§2)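 Mice dosed at 5 mg/kg i.v. or 10 mg/kg p.o., 3 mice per group. Values given as average ± SEM.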

[4] = Half life in mouse at 5 mg/kg, iv or 10 mg/kg, po; assay type: ADME, organism-based; settings: in vivo; how it was run: as §2
[5] = Cmax in mouse at 5 mg/kg, iv or 10 mg/kg, po; assay type: ADME, organism-based; settings: in vivo; how it was run: as §2
[6] = Metabolic stability in human liver microsome after 10 mins; assay type: ADME; settings: liver microsomes, read-out: Stability
How it was run: (§3)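 Rat or pooled human (10 donors) liver microsomes at about 1 mg/mL protein, 1 mM NADPH, 56 mM potassium phosphate pH 7.4, compound 3 µM final, 37 °C. Quenched with acetonitrile and parent drug quantified by LC/MS/MS. Percent parent remaining at 10 min, n = 1.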

[7] = AUC (0 to 8 hrs) in mouse 5 mg/kg, iv or 10 mg/kg, po; assay type: ADME, organism-based; settings: plasma; how it was run: as §2
[8] = Bioavailability in mouse at 10 mg/kg, po; assay type: ADME, organism-based; settings: in vivo; how it was run: as §2
[9] = Mean residence time in mouse at 5 mg/kg, iv or 10 mg/kg, po; assay type: ADME, organism-based; settings: in vivo; how it was run: as §2
[10] = Tmax in mouse at 5 mg/kg, iv or 10 mg/kg, po; assay type: ADME, organism-based; settings: in vivo; how it was run: as §2
[11] = Volume of distribution at steady state in mouse 5 mg/kg, iv or 10 mg/kg, po; assay type: ADME, organism-based; settings: in vivo, read-out: Vdss; how it was run: as §2
[12] = Metabolic stability in rat liver microsome after 10 mins; assay type: ADME; settings: liver microsomes, read-out: Stability; how it was run: as §3
[13] = test system: Caco-2; test: Intrinsic permeability across human Caco-2 cells; assay type: ADME, cell-based

| AUC(0-t) at 4 h [1] | concentration at 0.5 h [2] | clearance [3] | half-life [4] | Cmax [5] | remaining at 10 min [6] | AUC(0-t) [7] | bioavailability [8] | MRT [9] | Tmax [10] | Vd [11] | remaining at 10 min [12] | Papp [13] | SMILES |
| --- | --- | --- | --- | --- | --- | --- | --- | --- | --- | --- | --- | --- | --- |
| 0.7 µM·h | 0.4 µM | – | – | – | – | – | – | – | – | – | – | – | CCCNC(=O)c1cn2ncnc(Nc3cc(NC(=O)OCC)ccc3C)c2c1C |
| 0.7 µM·h | 0.8 µM | 93 mL/min/kg | 2.2 h | 3.1 µM | 69% | 3.6 µM·h | 79% | 1.4 h | 0.25 h | 7.6 L/kg | 100% | 2 ×10⁻⁶ cm/s | CCNC(=O)c1cn2ncnc(Nc3cc(C(=O)NOC)ccc3C)c2c1C |
| 3.7 µM·h | 3.8 µM | – | – | – | – | – | – | – | – | – | – | – | CONC(=O)c1ccc(C)c(Nc2ncnn3cc(C(=O)NC(C)C)c(C)c23)c1 |
| 2.1 µM·h | 2.1 µM | 31 mL/min/kg | 1.2 h | 3.7 µM | 72% | 3.8 µM·h | 34% | 0.8 h | 0.5 h | 1.5 L/kg | 90% | 13.1 ×10⁻⁶ cm/s | CONC(=O)c1ccc(C)c(Nc2ncnn3cc(C(=O)N[C@@H](C)c4ccccc4)c(C)c23)c1 |
| 9.2 µM·h | 4.3 µM | – | – | – | 62% | – | – | – | – | – | 96% | – | CC[C@H](C)NC(=O)c1cn2ncnc(Nc3cc(C(=O)NOC)ccc3C)c2c1C |
| 2.1 µM·h | 6.6 µM | 28 mL/min/kg | 2.5 h | 18 µM | 83% | 13 µM·h | 97% | 1 h | 0.25 h | 1.6 L/kg | 82% | 5.8 ×10⁻⁶ cm/s | CCCNC(=O)c1cn2ncnc(Nc3cc(C(=O)NOC)ccc3C)c2c1C |
| 2.8 µM·h | 3.4 µM | – | – | – | – | – | – | – | – | – | – | – | CONC(=O)c1ccc(C)c(Nc2ncnn3cc(C(=O)NCc4ccccn4)c(C)c23)c1 |
